Data reported in ChEMBL document CHEMBL1142365, “Synthesis and evaluation of stilbenylbenzoxazole and stilbenylbenzothiazole derivatives for detecting beta-amyloid fibrils” (Bioorg Med Chem Lett, 2008).

Experiment: Displacement of [125I]TZDM from beta amyloid protein 42
Procedure, shortened: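 Competition binding against [125I]TZDM on pre-formed Ab42 aggregates. Mixtures incubated 3 h at room temperature. Bound and free radioligand separated by vacuum filtration through GF/B filters, then two washes with 10% EtOH at room temperature. Filter-bound radioactivity counted by gamma counter. Ki obtained by nonlinear regression of the inhibition data.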

| Ki | Structure (SMILES) |
| --- | --- |
| 410 pM | Nc1ccc(/C=C/c2ccc(-c3nc4cc(OCCF)ccc4s3)cc2)cc1 |
| 100 pM | CNc1ccc(/C=C/c2ccc(-c3nc4cc(OCCF)ccc4s3)cc2)cc1 |
| 320 pM | Nc1ccc(/C=C/c2ccc(-c3nc4cc(OCCF)ccc4o3)cc2)cc1 |
| 380 pM | CNc1ccc(/C=C/c2ccc(-c3nc4cc(OCCCF)ccc4s3)cc2)cc1 |
| 490 pM | CN(C)c1ccc(/C=C/c2ccc(-c3nc4cc(OCCCF)ccc4s3)cc2)cc1 |
| 500 pM | CNc1ccc(/C=C/c2ccc(-c3nc4ccc(OCCF)cc4o3)cc2)cc1 |
| 470 pM | Nc1ccc(/C=C/c2ccc(-c3nc4ccc(OCCF)cc4o3)cc2)cc1 |
| 450 pM | CNc1ccc(/C=C/c2ccc(-c3nc4cc(OCCCF)ccc4o3)cc2)cc1 |
| 350 pM | CN(C)c1ccc(/C=C/c2ccc(-c3nc4cc(OCCF)ccc4s3)cc2)cc1 |
| 590 pM | Nc1ccc(/C=C/c2ccc(-c3nc4ccc(OCCCF)cc4o3)cc2)cc1 |
| 120 pM | CN(C)c1ccc(/C=C/c2ccc(-c3nc4ccc(OCCCF)cc4s3)cc2)cc1 |
| 480 pM | CNc1ccc(/C=C/c2ccc(-c3nc4ccc(OCCCF)cc4s3)cc2)cc1 |
| 520 pM | CNc1ccc(/C=C/c2ccc(-c3nc4ccc(OCCF)cc4s3)cc2)cc1 |
| 570 pM | CN(C)c1ccc(/C=C/c2ccc(-c3nc4ccc(OCCF)cc4s3)cc2)cc1 |
| 590 pM | Nc1ccc(/C=C/c2ccc(-c3nc4ccc(OCCF)cc4s3)cc2)cc1 |
| 460 pM | CN(C)c1ccc(/C=C/c2ccc(-c3nc4ccc(OCCCF)cc4o3)cc2)cc1 |
| 680 pM | CNc1ccc(/C=C/c2ccc(-c3nc4ccc(OCCCF)cc4o3)cc2)cc1 |
| 450 pM | CN(C)c1ccc(/C=C/c2ccc(-c3nc4ccc(OCCF)cc4o3)cc2)cc1 |
| 470 pM | CN(C)c1ccc(/C=C/c2ccc(-c3nc4cc(OCCCF)ccc4o3)cc2)cc1 |
| 440 pM | CN(C)c1ccc(/C=C/c2ccc(-c3nc4cc(OCCF)ccc4o3)cc2)cc1 |
| 740 pM | CNc1ccc(/C=C/c2ccc(-c3nc4cc(OCCF)ccc4o3)cc2)cc1 |
| 450 pM | Nc1ccc(/C=C/c2ccc(-c3nc4cc(OCCCF)ccc4o3)cc2)cc1 |
| 550 pM | Nc1ccc(/C=C/c2ccc(-c3nc4ccc(OCCCF)cc4s3)cc2)cc1 |
| 420 pM | Nc1ccc(/C=C/c2ccc(-c3nc4cc(OCCCF)ccc4s3)cc2)cc1 |
| 770 pM | [11CH3]Nc1ccc(-c2nc3ccc(O)cc3s2)cc1 [PITTSBURGH COMPOUND B] |
